Test results reported in ChEMBL document CHEMBL2150978, “Phosphorodiamidates as a promising new phosphate prodrug motif for antiviral drug discovery: application to anti-HCV agents” (J Med Chem, 2011).

How the values were obtained:
[1] = Cytotoxicity against human HuH7 cells after 3 days; format: cell-based, Huh-7
In short: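 Huh7 replicon cells seeded at 2 × 10⁴ per well one day before dosing. Four-fold serial dilutions in growth medium, no-drug controls on each plate. Incubated 3 days at 37 °C, 5% CO₂. Viability read by CellTiter-Glo luminescence after 20 min with reagent.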

[2] = tested on: Hepatitis C virus; assay: Antiviral activity against Hepatitis C virus subtype 1b Con1 infected in human Huh7 cells assessed as inhibition of HCV replicon-encoded Renilla luciferase reporter activity after 72 hrs by HCV replicon assay; format: functional, organism-based, Hepacivirus hominis; conditions: Con1, Huh-7, 72 h
In short: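 Huh7 cells stably carrying a bicistronic subgenomic genotype 1b (Con1) replicon with Renilla luciferase reporter, seeded at 2 × 10⁴ cells/well the day before. Four-fold serial dilutions in growth medium, no-drug controls on each plate; 3 days at 37 °C, 5% CO₂. Luciferase reagent 20 min, then luminescence (RLU) read; EC₅₀ derived.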

Compound | CC50 at 72 h [1] | EC50 [2] | EC90 [2]
COc1nc(N)nc2c1ncn2[C@@H]1O[C@H](COP(=O)(NCc2ccccc2)N[C@@H](C)C(=O)OCC(C)(C)C)[C@@H](O)[C@@]1(C)O (mixture of isomers) | > 100000 nM | 430 nM | 1900 nM
COc1nc(N)nc2c1ncn2[C@@H]1O[C@H](COP(=O)(N[C@@H](C)C(=O)OCc2ccccc2)N[C@@H](C)C(=O)OCc2ccccc2)[C@@H](O)[C@@]1(C)O (mixture of isomers) | > 100000 nM | 490 nM | 1600 nM
COc1nc(N)nc2c1ncn2[C@@H]1O[C@H](COP(=O)(N[C@@H](C)C(=O)OC2CCCCC2)N[C@@H](C)C(=O)OC2CCCCC2)[C@@H](O)[C@@]1(C)O (mixture of isomers) | > 100000 nM | 50 nM | 190 nM
COc1nc(N)nc2c1ncn2[C@@H]1O[C@H](COP(=O)(N2CCC[C@H]2C(=O)OCc2ccccc2)N2CCC[C@H]2C(=O)OCc2ccccc2)[C@@H](O)[C@@]1(C)O (mixture of isomers) | > 100000 nM | 520 nM | 1800 nM
COc1nc(N)nc2c1ncn2[C@@H]1O[C@H](COP(=O)(Nc2ccccc2)N[C@@H](C)C(=O)OCC(C)(C)C)[C@@H](O)[C@@]1(C)O (mixture of isomers) | > 100000 nM | 270 nM | 820 nM
CCCCNP(=O)(NCCCC)OC[C@H]1O[C@@H](n2cnc3c(OC)nc(N)nc32)[C@](C)(O)[C@@H]1O (mixture of isomers) | > 100000 nM | 37800 nM | > 40000 nM
CC[C@H](C)[C@H](NP(=O)(N[C@H](C(=O)OC)[C@@H](C)CC)OC[C@H]1O[C@@H](n2cnc3c(OC)nc(N)nc32)[C@](C)(O)[C@@H]1O)C(=O)OC (mixture of isomers) | > 100000 nM | 5170 nM | 29500 nM
COc1nc(N)nc2c1ncn2[C@@H]1O[C@H](COP(=O)(N[C@@H](Cc2ccccc2)C(=O)OCc2ccccc2)N[C@@H](Cc2ccccc2)C(=O)OCc2ccccc2)[C@@H](O)[C@@]1(C)O (mixture of isomers) | 67000 nM | 320 nM | 1350 nM
COc1nc(N)nc2c1ncn2[C@@H]1O[C@H](COP(=O)(N[C@H](C(=O)OC2CCCCC2)c2ccccc2)N[C@H](C(=O)OC2CCCCC2)c2ccccc2)[C@@H](O)[C@@]1(C)O (mixture of isomers) | 18000 nM | 320 nM | 1800 nM
COc1nc(N)nc2c1ncn2[C@@H]1O[C@H](COP(=O)(N[C@@H](C)C(=O)OCC(C)C)N[C@@H](C)C(=O)OCC(C)C)[C@@H](O)[C@@]1(C)O (mixture of isomers) | > 100000 nM | 70 nM | 260 nM
COc1nc(N)nc2c1ncn2[C@@H]1O[C@H](COP(=O)(NCCC(=O)OCc2ccccc2)NCCC(=O)OCc2ccccc2)[C@@H](O)[C@@]1(C)O (mixture of isomers) | > 100000 nM | 3800 nM | > 10000 nM
COc1nc(N)nc2c1ncn2[C@@H]1O[C@H](COP(=O)(N[C@@H](C)C(=O)OC2CCC2)N[C@@H](C)C(=O)OC2CCC2)[C@@H](O)[C@@]1(C)O (mixture of isomers) | > 100000 nM | 320 nM | 800 nM
CC[C@H](C)[C@H](NP(=O)(N[C@H](C(=O)OCC(C)(C)C)[C@@H](C)CC)OC[C@H]1O[C@@H](n2cnc3c(OC)nc(N)nc32)[C@](C)(O)[C@@H]1O)C(=O)OCC(C)(C)C (mixture of isomers) | 15000 nM | 2900 nM | 6300 nM
COc1nc(N)nc2c1ncn2[C@@H]1O[C@H](COP(=O)(NCC(=O)OCc2ccccc2)NCC(=O)OCc2ccccc2)[C@@H](O)[C@@]1(C)O (mixture of isomers) | > 100000 nM | 600 nM | 1800 nM
COC(=O)C[C@H](NP(=O)(N[C@@H](CC(=O)OC)C(=O)OC)OC[C@H]1O[C@@H](n2cnc3c(OC)nc(N)nc32)[C@](C)(O)[C@@H]1O)C(=O)OC (mixture of isomers) | > 100000 nM | 10200 nM | > 40000 nM
COc1nc(N)nc2c1ncn2[C@@H]1O[C@H](COP(=O)(Nc2cccc3ccccc23)N[C@@H](C)C(=O)OCC(C)(C)C)[C@@H](O)[C@@]1(C)O (mixture of isomers) | > 100000 nM | 130 nM | 560 nM

Compound | CC50 at 72 h [1] | EC50 [2] | EC90 [2]
COc1nc(N)nc2c1ncn2[C@@H]1O[C@H](COP(=O)(N[C@@H](C)C(=O)OCC(C)(C)C)N2CCCC2)[C@@H](O)[C@@]1(C)O (mixture of isomers) | > 100000 nM | 870 nM | 4000 nM
CCOC(=O)[C@H](C)NP(=O)(N[C@@H](C)C(=O)OCC)OC[C@H]1O[C@@H](n2cnc3c(OC)nc(N)nc32)[C@](C)(O)[C@@H]1O (mixture of isomers) | > 100000 nM | 1200 nM | 4100 nM
COc1nc(N)nc2c1ncn2[C@@H]1O[C@H](COP(=O)(N[C@@H](C)C(=O)O[C@@H](C)c2ccccc2)N[C@@H](C)C(=O)O[C@@H](C)c2ccccc2)[C@@H](O)[C@@]1(C)O (mixture of isomers) | 88000 nM | 490 nM | 1700 nM
COc1nc(N)nc2c1ncn2[C@@H]1O[C@H](COP(=O)(N[C@H](C(=O)OC2CCCCC2)C(C)C)N[C@H](C(=O)OC2CCCCC2)C(C)C)[C@@H](O)[C@@]1(C)O (mixture of isomers) | 20000 nM | 2500 nM | 10000 nM
CCOc1nc(N)nc2c1ncn2[C@@H]1O[C@H](CO)[C@@H](O)[C@@]1(C)O | > 100000 nM | 9500 nM | 24500 nM
CCOc1nc(N)nc2c1ncn2[C@@H]1O[C@H](COP(=O)(N[C@@H](C)C(=O)OCc2ccccc2)N[C@@H](C)C(=O)OCc2ccccc2)[C@@H](O)[C@@]1(C)O (mixture of isomers) | 62000 nM | 290 nM | 1000 nM
COc1nc(N)nc2c1ncn2[C@@H]1O[C@H](COP(=O)(N[C@H](C(=O)OCC(C)(C)C)c2ccccc2)N[C@H](C(=O)OCC(C)(C)C)c2ccccc2)[C@@H](O)[C@@]1(C)O (mixture of isomers) | 24000 nM | 270 nM | 1500 nM
CCCCCNP(=O)(N[C@@H](C)C(=O)OCC(C)(C)C)OC[C@H]1O[C@@H](n2cnc3c(OC)nc(N)nc32)[C@](C)(O)[C@@H]1O (mixture of isomers) | > 100000 nM | 110 nM | 520 nM
CCOc1nc(N)nc2c1ncn2[C@@H]1O[C@H](COP(=O)(N[C@@H](C)C(=O)OCC(C)(C)C)N[C@@H](C)C(=O)OCC(C)(C)C)[C@@H](O)[C@@]1(C)O (mixture of isomers) | 72000 nM | 40 nM | 110 nM
COc1nc(N)nc2c1ncn2[C@@H]1O[C@H](COP(=O)(N[C@@H](CCSC)C(=O)OC2CCCCC2)N[C@@H](CCSC)C(=O)OC2CCCCC2)[C@@H](O)[C@@]1(C)O (mixture of isomers) | 51000 nM | 600 nM | 2600 nM
CC[C@H](C)[C@H](NP(=O)(N[C@H](C(=O)OCc1ccccc1)[C@@H](C)CC)OC[C@H]1O[C@@H](n2cnc3c(OC)nc(N)nc32)[C@](C)(O)[C@@H]1O)C(=O)OCc1ccccc1 (mixture of isomers) | 24000 nM | 400 nM | 1560 nM
COc1nc(N)nc2c1ncn2[C@@H]1O[C@H](COP(=O)(N[C@H](C(=O)OCC(C)(C)C)C(C)C)N[C@H](C(=O)OCC(C)(C)C)C(C)C)[C@@H](O)[C@@]1(C)O (mixture of isomers) | 32000 nM | 720 nM | 2500 nM
CCCCNP(=O)(N[C@@H](C)C(=O)OCc1ccccc1)OC[C@H]1O[C@@H](n2cnc3c(OC)nc(N)nc32)[C@](C)(O)[C@@H]1O (mixture of isomers) | > 100000 nM | 440 nM | 1680 nM
COc1nc(N)nc2c1ncn2[C@@H]1O[C@H](COP(=O)(N[C@@H](CC(=O)OCc2ccccc2)C(=O)OCc2ccccc2)N[C@@H](CC(=O)OCc2ccccc2)C(=O)OCc2ccccc2)[C@@H](O)[C@@]1(C)O (mixture of isomers) | > 100000 nM | 610 nM | 1900 nM
COc1nc(N)nc2c1ncn2[C@@H]1O[C@H](COP(=O)(NC2CC2)N[C@@H](C)C(=O)OCC(C)(C)C)[C@@H](O)[C@@]1(C)O (mixture of isomers) | > 100000 nM | 870 nM | 4700 nM
